Active and inactive are the calls of the source. The rule behind the calls is not given here.
Tests used:
[1] = tested on: OVCAR-3; experiment: […] of glycolysis in human OVCAR-3 cells ssessed as decrease in conversion of D-[5-3H(N)]-glucose to 3H2O at 2 mM incubated for 24 hrs by liquid scintillation counting; format: functional, cell-based
Method in brief: (§1)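 Medium was acidified to 0.2 N HCl, and 3H2O was allowed to diffuse into water for 3 days before scintillation counting. Results are given as % glucose conversion/5 × 10^5 cells/6 h, triplicates.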

[2] = tested on: OVCAR-3; experiment: Upregulation of GLUT1 in human OVCAR-3 cells at 2 mM after 24 hrs by immunoblotting analysis; format: functional, cell-based
[3] = tested on: SK-OV-3; experiment: […] of glycolysis in human SK-OV-3 cells ssessed as decrease in conversion of D-[5-3H(N)]-glucose to 3H2O at 2 mM incubated for 24 hrs by liquid scintillation counting; format: functional, cell-based; method in brief: as §1
[4] = tested on: SK-OV-3; experiment: Upregulation of GLUT1 in human SKOV-3 cells at 2 mM after 24 hrs by immunoblotting analysis; format: functional, cell-based
[5] = Toxicity in NSG mouse xenografted with human derived High-grade serous ovarian cancer cell model of OVC-PDX3 assessed as reduction in body weight at 4 mg/kg/day, po for 30 days relative to control; format: organism-based; conditions: in vivo, 720 h, time 30 day
Method in brief: (§2)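 Serous ovarian carcinoma fragments of 1–2 mm3 were implanted s.c. on the right flank of 6–8-week female NSG mice and re-passaged at about 1 cm3. At an average of 100 mm3, mice were grouped 5 per group and gavaged with 4 mg/kg/day for 30 days. Caliper volume was calculated as lw2/2, with body weight monitored and endpoint xenografts weighed.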

[6] = tested on: SK-OV-3; experiment: Antitumor activity against human SK-OV-3 cells xenografted in NSG mouse assessed as reduction tumor weight at 4.5 mg/kg/day, po for 4 weeks relative to control; format: functional; parameters: scale not given: the % may be the effect or the level left
Method in brief: (§3)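 Female NSG mice aged 6–7 weeks received 4 × 10^6 SKOV-3 cells in serum-free medium s.c. on the right flank. At about 100 mm3, mice were grouped 5 per group and gavaged daily at 0, 1.5, 3 or 4.5 mg/kg for 28 days. Caliper volume was calculated as lw2/2, with body weights tracked and endpoint tumors weighed; mean ± SD.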

[7] = tested on: SK-OV-3; experiment: Antiproliferative activity against human SK-OV-3 cells assessed as reduction in number of cells at 75 nM after 24 to 72 hrs; format: functional, cell-based; conditions: time 24-72 hrs
Method in brief: (§4)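 For 72-h growth curves, cells in 12-well plates in RPMI 1640 with 10% FBS were grown with or without 75 nM inhibitor. Cell numbers were determined by Coulter counting after trypsinization. Data are mean ± SD of triplicates.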

[8] = Toxicity in NSG mouse xenografted with SK-OV-3 cells assessed as reduction in body weight at 4.5 mg/kg/day, po for 4 weeks relative to control; format: organism-based; parameters: scale not given: the % may be the effect or the level left; conditions: in vivo, 672 h; method in brief: as §3
[9] = tested on: HEY; experiment: Antiproliferative activity against human HEY cells assessed as decrease in size of colonies at 75nM after 3 weeks by crystal violet staining based assay; format: functional, cell-based
[10] = tested on: OVCAR-3; experiment: Antiproliferative activity against human OVCAR-3 cells assessed as decrease in number of colonies at 75nM after 3 weeks by crystal violet staining based assay; format: functional, cell-based
Method in brief: (§5)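 Soft agar colony assay: wells pre-coated with 0.6% agar in complete medium, with cells overlaid in medium containing 0.3% agar. Fresh 0.3% agar medium was added every 3–5 days. Inhibitor was 75 nM for SKOV-3 and OVCAR-3. After 3 weeks, colonies were crystal violet stained and counted above 100 μm diameter (SKOV-3, A2780) or 50 μm (OVCAR-3), reported as colonies per well.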

[11] = Antitumor activity against human derived High-grade serous ovarian cancer cell xenografted in NSG mouse model of OVC-PDX2 assessed as decrease in tumor weight at 4 mg/kg/day, po 30 days relative to control; format: functional, Ovarian carcinoma cell; parameters: scale not given: the % may be the effect or the level left; conditions: time 30 day; method in brief: as §2
[12] = Toxicity in NSG mouse xenografted with human derived High-grade serous ovarian cancer cell model of OVC-PDX2 assessed as reduction in body weight at 4 mg/kg/day, po for 30 days relative to control; format: organism-based; conditions: in vivo, 720 h, time 30 day; method in brief: as §2
[13] = Antitumor activity against human derived High-grade serous ovarian cancer cell xenografted in NSG mouse model of OVC-PDX3 assessed as decrease in tumor volume at 4 mg/kg/day, po 30 days relative to control; format: functional, Ovarian carcinoma cell; parameters: scale not given: the % may be the effect or the level left; conditions: time 30 day; method in brief: as §2
[14] = tested on: HEY; experiment: Antiproliferative activity against human HEY cells assessed as reduction in cell viability after 72 hrs MTT assay; format: functional, cell-based
Method in brief: (§6)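 Cells in RPMI 1640 with 10% FBS were exposed to inhibitor over a range up to 10 µM for 72 h. Viability was read by MTT staining with absorbance at 570 nm, and IC50 was obtained by curve fitting. Data are mean ± SD of triplicates, representative of 3 independent experiments.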

[15] = tested on: OVCAR-3; experiment: Antiproliferative activity against human OVCAR-3 cells assessed as reduction in cell viability after 72 hrs by MTT assay; format: functional, cell-based; conditions: OVCAR-3, 72 h; method in brief: as §6
[16] = tested on: A2780; experiment: Antiproliferative activity against human A2780 cells assessed as reduction in number of cells at 75 nM after 24 to 72 hrs; format: functional, cell-based; conditions: time 24-72 hrs; method in brief: as §4
[17] = tested on: HEY; experiment: Antiproliferative activity against human HEY cells assessed as reduction in number of cells at 75 nM after 24 to 72 hrs; format: functional, cell-based; conditions: time 24-72 hrs; method in brief: as §4
[18] = tested on: OVCAR-3; experiment: Antiproliferative activity against human OVCAR-3 cells assessed as reduction in number of cells at 75 nM after 24 to 72 hrs; format: functional, cell-based; conditions: time 24-72 hrs; method in brief: as §4
[19] = tested on: SK-OV-3; experiment: Antitumor activity against human SK-OV-3 cells xenografted in NSG mouse assessed as reduction tumor volume at 4.5 mg/kg/day, po for 4 weeks relative to control; format: functional; parameters: scale not given: the % may be the effect or the level left; method in brief: as §3
[20] = tested on: A2780; experiment: Antiproliferative activity against human A2780 cells assessed as decrease in size of colonies at 75nM after 3 weeks by crystal violet staining based assay; format: functional, cell-based; method in brief: as §5
[21] = tested on: SK-OV-3; experiment: Antiproliferative activity against human SK-OV-3 cells assessed as decrease in number of colonies at 75nM after 3 weeks by crystal violet staining based assay; format: functional, cell-based; method in brief: as §5
[22] = tested on: SK-OV-3; experiment: Antiproliferative activity against human SK-OV-3 cells assessed as reduction in cell viability after 72 hrs MTT assay; format: functional, cell-based; conditions: SK-OV-3, 72 h; method in brief: as §6
[23] = Antitumor activity against human derived High-grade serous ovarian cancer cell xenografted in NSG mouse model of OVC-PDX2 assessed as decrease in tumor volume at 4 mg/kg/day, po 30 days relative to control; format: functional, Ovarian carcinoma cell; parameters: scale not given: the % may be the effect or the level left; conditions: time 30 day; method in brief: as §2
[24] = tested on: A2780; experiment: Antiproliferative activity against human A2780 cells assessed as decrease in number of colonies at 75nM after 3 weeks by crystal violet staining based assay; format: functional, cell-based; method in brief: as §5
[25] = tested on: OVCAR-3; experiment: Antiproliferative activity against human OVCAR-3 cells assessed as decrease in size of colonies at 75nM after 3 weeks by crystal violet staining based assay; format: functional, cell-based; method in brief: as §5
[26] = Antitumor activity against human derived High-grade serous ovarian cancer cell xenografted in NSG mouse model of OVC-PDX3 assessed as decrease in tumor weight at 4 mg/kg/day, po 30 days relative to control; format: functional, Ovarian carcinoma cell; parameters: scale not given: the % may be the effect or the level left; conditions: time 30 day; method in brief: as §2
[27] = tested on: SK-OV-3; experiment: Antiproliferative activity against human SK-OV-3 cells assessed as reduction in number of cells at 25 to 75 nM after 24 hrs; format: functional, cell-based; conditions: dose 25-75 nM
Method in brief: (§7)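 Cells were grown in 12-well plates in RPMI 1640 with 10% FBS and treated with 0, 25, 50 or 75 nM inhibitor for 24 h. They were then trypsinized and counted with a Coulter counter. Data are mean ± SD of triplicates.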

[28] = tested on: OVCAR-3; experiment: Antiproliferative activity against human OVCAR-3 cells assessed as reduction in number of cells at 25 to 75 nM after 24 hrs; format: functional, cell-based; conditions: dose 25-75 nM; method in brief: as §7
[29] = tested on: SK-OV-3; experiment: Antiproliferative activity against human SK-OV-3 cells assessed as decrease in size colonies at 75nM after 3 weeks by crystal violet staining based assay; format: functional, cell-based; method in brief: as §5
[30] = tested on: HEY; experiment: Antiproliferative activity against human HEY cells assessed as decrease in number of colonies at 75nM after 3 weeks by crystal violet staining based assay; format: functional, cell-based
[31] = tested on: A2780; experiment: Antiproliferative activity against human A2780 cells assessed as reduction in cell viability up to 2 uM after 72 hrs by MTT assay; format: functional, cell-based; method in brief: as §6
[32] = tested on: OVCAR-3; experiment: Upregulation of GLUT1 in human OVCAR-3 cells at 50 […] after 24 hrs by immunoblotting analysis; format: functional, cell-based
[33] = tested on: SK-OV-3; experiment: Upregulation of GLUT1 in human SK-OV-3 cells at 50 nM after 24 hrs by immunoblotting analysis; format: functional, cell-based
[34] = tested on: SK-OV-3; experiment: […] of glycolysis in human SK-OV-3 cells ssessed as decrease in conversion of D-[5-3H(N)]-glucose to 3H2O at 50 nM incubated for 24 hrs by liquid scintillation counting; format: functional, cell-based; method in brief: as §1
[35] = tested on: OVCAR-3; experiment: […] of glycolysis in human OVCAR-3 cells ssessed as decrease in conversion of D-[5-3H(N)]-glucose to 3H2O at 50 nM incubated for 24 hrs by liquid scintillation counting; format: functional, cell-based; method in brief: as §1
[36] = tested on: OVCAR-3; experiment: Upregulation of GLUT1 in human OVCAR-3 cells at 0.25 mM after 24 hrs by immunoblotting analysis; format: functional, cell-based
[37] = tested on: OVCAR-3; experiment: […] of glycolysis in human OVCAR-3 cells ssessed as decrease in conversion of D-[5-3H(N)]-glucose to 3H2O at 0.25 mM incubated for 24 hrs by liquid scintillation counting; format: functional, cell-based; method in brief: as §1
[38] = tested on: SK-OV-3; experiment: […] of glycolysis in human SK-OV-3 cells ssessed as decrease in conversion of D-[5-3H(N)]-glucose to 3H2O at 0.25 mM incubated for 24 hrs by liquid scintillation counting; format: functional, cell-based; method in brief: as §1
[39] = tested on: SK-OV-3; experiment: Upregulation of GLUT1 in human SK-OV-3 cells at 0.25 mM after 24 hrs by immunoblotting analysis; format: functional, cell-based

In the case of `CN(C)C(=N)NC(=N)N`, the Activity [1] is reported as “Active”, the Activity [2] is reported as “Active” and the Activity [3] is reported as “Active”. The Activity [4] was “Active”.

With `Cc1c(NC(=O)c2cc(C(N)=O)nc3cc(F)ccc23)c(C(F)(F)F)nn1Cc1ccc(C#N)cc1` [BAY-876] the Activity [5] was “Non-Toxic”, the Activity [6] was 66% and the Activity [7] was “Active”. The Activity [8] was 18%, the Activity [9] was “Active” and the Activity [10] was “Active”. The Activity [11] was 50%, the Activity [12] was “Non-Toxic” and the Activity [13] was over 60%. The IC50 [14] was 1000 nM, the IC50 [15] was 60 nM and the Activity [16] was “inactive”. For the same compound, the Activity [17] was “Active”, the Activity [18] was “Active” and the Activity [19] was 68%. The Activity [20] was “inactive”, the Activity [21] was “Active” and the IC50 [22] was 188 nM. For the same compound, the Activity [23] was over 60%, the Activity [24] was “inactive” and the Activity [25] was “Active”. The Activity [26] was 71%, the Activity [27] was “Dose-Dependent Effect” and the Activity [28] was “Dose-Dependent Effect”. For the same compound, the Activity [29] was “Active”, the Activity [30] was “Active” and the Activity [31] was “inactive”.

With `COc1ccc([C@@H](O)[C@@H](C)Oc2ccc([C@H]3O[C@H](c4ccc(O[C@H](C)[C@H](O)c5ccc6c(c5)OCO6)c(OC)c4)[C@H](C)[C@H]3C)cc2OC)cc1OC` the Activity [32] was “Active”, the Activity [33] was “Active” and the Activity [34] was “Active”. The Activity [35] was “Active”.

With `CCOC(=O)[C@@]1(CCCCCCOc2ccc(Cl)cc2)CO1` the Activity [36] was “Active”, the Activity [37] was “Active” and the Activity [38] was “Active”. The Activity [39] was “Active”.

Source: ChEMBL document CHEMBL5712904 (Cancers (Basel), 2018)
